The sample as a whole holds a higher share of hits than the screen did.
HCT116 PTEN-null: suppresses growth of cells with PTEN deletion. viability, % at 10 µM. 140,000 tested, 1.2% active. HCT116 PTEN-null viability, CellTiter-Glo, 60 h; active compounds read low. AID 827;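 active = viability at or below a set limit, 4 SD under the median of all tested compounds, cut at about 3.7% in these data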;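 also: PTEN knockout HCT116 line with beta catenin targeted HCT116 as companion control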
Fibroblast inh: blocks proliferation of human lung fibroblasts. LL 47 human lung fibroblast viability, ATP luminescence; active compounds read low. viability, % at 10 µM. 85,000 tested, 1.1% active;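 active = viability at or below 50% in the single dose screen; inactive = viability above 50%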;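 also: compound exposure lasted 72 h before the ATP readout; 100% = median luminescence of untreated cell-only wells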
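test system = LL 47 human lung fibroblasts | amount = 1,150 fibroblasts seeded per well | medium = 15% FBS in IMEM | times = overnight cell rest, 72 h compound treatment at 37 °C | measured by = CellTiter-Glo luminescence measuring cellular ATP | read-out = viability percentage against median untreated-cell control | benchmarks = cell-only wells, no compound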
HUVEC prolif 384: human endothelial cell proliferation inhibition. viability, % at 10 µM (by protocol). AID 648. HUVEC proliferation, CellTiter-Glo luminescence, 72 h; active compounds read low. 86,000 tested, 1.1% active;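 active = viability at or below 30%; inactive = viability above 30%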;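 also: 100% = median luminescence of DMSO-only cell control wells on each plate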
Phagocytosis inh: macrophage phagocytosis inhibition | 110,000 tested, 0.07% active | AID 1029 | inhibition, % at 5 µM | J774A.1 macrophage IgG-bead phagocytosis, imaging;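 active = inhibition above the mean of the plate negative controls plus 5 SD, cut at about 13% in these data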;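 also: phagocytic index as fraction of beads internalized from green versus red external bead signal; plate controls were DMSO negative control for no effect and cytochalasin-D positive control for full effect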
HCT116 bCat-KO: beta-catenin-lacking colon tumor cell growth suppression | 140,000 tested, 1.5% active | HCT116 beta-catenin knockout viability, CellTiter-Glo, 60 h; active compounds read low | viability, % at 10 µM;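 active = viability at or under a set limit, the compound median less 4 SD, cut at about 6% in these data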;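 also: 0% = Hyamine 1622 control at 20 µM and 100% = untreated cell control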
H69AR inhibit: blocks growth of human H69AR lung tumor cells; H69AR lung tumor viability, ATP luminescence, 72 h; active compounds read low; viability, % at 10 µM; 85,000 tested, 6% active; AID 598;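 active = viability at or below 40%; inactive = viability above 40%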;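 also: multidrug resistant small cell line overexpressing MRP-1 efflux transporter; 100% = mean luminescence of untreated control wells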
The depositor's hits bear a star.

O=C(Cc1cccc2ccccc12)N/N=C/c1ccc(OC(=O)/C=C/c2ccco2)cc1 was read as HCT116 PTEN-null 66, Fibroblast inh 94, HUVEC prolif 384 78, HCT116 bCat-KO 67 and H69AR inhibit 24*.
Screening Cc1ccc(-c2ccc(C3C(C#N)=C(N)Oc4n[nH]c(C)c43)o2)cc1 (centres undefined) returned HCT116 PTEN-null 59, Fibroblast inh 80, HUVEC prolif 384 70, HCT116 bCat-KO 32 and H69AR inhibit 90.
Screening Cc1c(C2Nc3ccccc3NC3=C2C(=O)CC(C)(C)C3)cnn1C (centres undefined) returned HCT116 PTEN-null 92, Fibroblast inh 99, HUVEC prolif 384 96, HCT116 bCat-KO 88 and H69AR inhibit 101.
COc1cc(/C=C2/C(=N)N3C=CSC3=NC2=O)ccc1OCCCOc1c(C)cccc1C was read as HCT116 PTEN-null 87, Fibroblast inh 94, HUVEC prolif 384 77, HCT116 bCat-KO 87 and H69AR inhibit 44.
Screening Cc1cc(C)c2c(=O)n(CC(=O)NCCCN3CCOCC3)sc2n1 returned HCT116 PTEN-null 84, Fibroblast inh 100, HUVEC prolif 384 98, Phagocytosis inh 0, HCT116 bCat-KO 79 and H69AR inhibit 86.
Screening CC1CCCC(C)N1CCNC(=O)CCn1nc(-c2ccccc2)ccc1=O (centres undefined) returned HCT116 PTEN-null 96, Fibroblast inh 94, HUVEC prolif 384 99, Phagocytosis inh 0, HCT116 bCat-KO 97 and H69AR inhibit 88.
Screening Cc1oc(-c2ccccc2F)nc1CN1CCC(C(=O)NCc2ccco2)CC1 returned HCT116 PTEN-null 89, Fibroblast inh 101, HUVEC prolif 384 101, Phagocytosis inh 6, HCT116 bCat-KO 78 and H69AR inhibit 38*.
Screening COc1ccc(CCn2c(-c3ccco3)nc3nc4ccccc4nc32)cc1 returned HCT116 PTEN-null 70, Fibroblast inh 95, HUVEC prolif 384 96, Phagocytosis inh 2, HCT116 bCat-KO 70 and H69AR inhibit 58.
CCn1c(=O)cc(SCC(=O)NCc2ccco2)c2ccccc21 was read as HCT116 PTEN-null 37, Fibroblast inh 89, HUVEC prolif 384 60, Phagocytosis inh 5, HCT116 bCat-KO 24 and H69AR inhibit 39*.
Screening COc1ccccc1-c1c(C)nn2c(N3CCN(Cc4ccccc4)CC3)cc(C)nc12 returned HCT116 PTEN-null 52, Fibroblast inh 87, HUVEC prolif 384 90, Phagocytosis inh 0, HCT116 bCat-KO 33 and H69AR inhibit 55.
`Cc1ccc(-n2c(SCC(=O)Nc3ccc4cn[nH]c4c3)nnc2-c2ccco2)cc1` gave HCT116 PTEN-null 88, Fibroblast inh 82, HUVEC prolif 384 82, Phagocytosis inh -1, HCT116 bCat-KO 89 and H69AR inhibit 32*.
CCc1ccc2c(c1)C1(C(=O)N2)N2CCCC2C(C(=O)c2ccc3ccccc3c2)C12C(=O)Nc1ccccc12 (centres undefined) was read as HCT116 PTEN-null 1.1*, Phagocytosis inh 11 and HCT116 bCat-KO 1.3*.
For CC(NCCC(c1ccccc1)c1ccccc1)c1ccccc1 (centres undefined) the results were HCT116 PTEN-null 4, Fibroblast inh 2.7*, HUVEC prolif 384 26*, HCT116 bCat-KO 1.9* and H69AR inhibit 0.2*.
Screening CC(=O)Nc1ccc(NC2=Nc3ccccc3N3C2=Nc2c(c(C)nn2-c2ccccc2)C3c2ccccc2)cc1 (centres undefined) returned HCT116 PTEN-null 27, Fibroblast inh 33*, HUVEC prolif 384 76, HCT116 bCat-KO 22 and H69AR inhibit 67.
O=C(NNc1ccccc1Br)C(O)(c1cccc(C(F)(F)F)c1)c1cccc(C(F)(F)F)c1 was read as HCT116 PTEN-null 2.1*, Phagocytosis inh -1 and HCT116 bCat-KO 1.9*.
For COc1ccc(/C=N/n2cnnc2SCc2ccccc2)cc1 the results were HCT116 PTEN-null 101, Fibroblast inh 103, HUVEC prolif 384 109, Phagocytosis inh 1, HCT116 bCat-KO 88 and H69AR inhibit 96.
O=c1[nH]c(N2CCN(c3ccccc3)CC2)nc2c1CCC2 was read as HCT116 PTEN-null 92, Fibroblast inh 100, HUVEC prolif 384 85, Phagocytosis inh -3, HCT116 bCat-KO 96 and H69AR inhibit 96.
Cc1cc(=O)[nH]c(SCC(=O)Nc2ccc(Br)cc2)c1C#N was read as HCT116 PTEN-null 100, Fibroblast inh 93, HUVEC prolif 384 43, HCT116 bCat-KO 87 and H69AR inhibit 31*.
COc1ccc(C(=O)Nc2ccc(Cl)cc2C(=O)NCc2ccco2)cc1 was read as HCT116 PTEN-null 72, Fibroblast inh 84, HUVEC prolif 384 63, HCT116 bCat-KO 83 and H69AR inhibit 29*.
Oc1ccc(/C=N/NC2=NCCCCC2)cc1 was read as HCT116 PTEN-null 111, Phagocytosis inh -1 and HCT116 bCat-KO 92.
Brc1ccc(NCc2cccc3ccccc23)nc1 was read as HCT116 PTEN-null 82, Fibroblast inh 87, HUVEC prolif 384 96, HCT116 bCat-KO 83 and H69AR inhibit 79.
`Cc1cc(N=Cc2c(O)n(-c3ccc(C)c(C)c3)c(=O)c3ccccc23)no1` gave HCT116 PTEN-null 28, Phagocytosis inh -10 and HCT116 bCat-KO 33.
For O=C1c2cccc3c([N+](=O)[O-])ccc(c23)C(=O)N1c1ccc(Cl)cn1 the results were HCT116 PTEN-null 1.6*, Phagocytosis inh 2 and HCT116 bCat-KO 1.8*.
CC1CCN(c2c(NCc3ccc(C(=O)N4c5ccccc5CC4C)cc3)c(=O)c2=O)CC1 (centres undefined) was read as HCT116 PTEN-null 86, Fibroblast inh 92, HUVEC prolif 384 86, HCT116 bCat-KO 77 and H69AR inhibit 34*.
`CCOc1ccc(C(=O)N/N=C(\c2ccccc2)c2ccccn2)cc1` gave HCT116 PTEN-null 2.6*, Phagocytosis inh -1 and HCT116 bCat-KO 3.7*.
`O=C(CCN1CCc2ccccc21)c1ccc2c(c1)OCCO2` gave HCT116 PTEN-null 12, Fibroblast inh 95, HUVEC prolif 384 101, Phagocytosis inh 0, HCT116 bCat-KO 12 and H69AR inhibit 92.
For N#Cc1c(N2CCCC(O)C2)nc(N)c2c(N)nc3c(c12)CC(=O)N3C12CC3CC(CC(C3)C1)C2 (centres undefined) the results were HCT116 PTEN-null 18, Fibroblast inh 65, HUVEC prolif 384 16*, HCT116 bCat-KO 13 and H69AR inhibit 3.3*.
For CC(C)Cn1c(=O)c2c(nc3n2CCCN3CCc2ccccc2)n(C)c1=O the results were HCT116 PTEN-null 86, Fibroblast inh 93, HUVEC prolif 384 97, Phagocytosis inh 0, HCT116 bCat-KO 84 and H69AR inhibit 34*.
`CCOC(=O)c1c(NC(=O)CC2SC(N)=NC2=O)sc2c1CCCC2` (centres undefined) gave HCT116 PTEN-null 85 and HCT116 bCat-KO 106.
For C=C(C)CSc1nc2c(c(=O)[nH]c(=O)n2C)n1CCC(C)C the results were HCT116 PTEN-null 81, Fibroblast inh 98, HUVEC prolif 384 109, Phagocytosis inh 0, HCT116 bCat-KO 79 and H69AR inhibit 85.
Screening COc1cc(/C=N/NC(=O)CCn2c3ccccc3c3ccccc32)cc(OC)c1OC returned HCT116 PTEN-null 93 and HCT116 bCat-KO 95.

Source: PubChem BioAssay (several laboratories)
